Here are results for seven compounds from ChEMBL document CHEMBL3632620, “Synthesis, characterization, crystal structure determination and biological screening of novel N-1 and C5 alkyl substituted scaffolds of pyrimidine” (2015).

Assay [1] relates to Salmonella enterica subsp. enterica serovar Abony. Put plainly: Antibacterial activity against Salmonella abony NCTC 6017 assessed as growth inhibition at 100 ug/ml after 8 to 24 hrs by agar well diffusion method. In kind it is functional. The note with it: read-out: DIZ. In a few lines:
(§1)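 Agar well diffusion on nutrient agar (peptone, yeast extract, NaCl, 2% agar, pH 7). Suspensions were set to 0.5 McFarland in sterile water, final inoculum 5x10^7 CFU/mL. Plates were swabbed and left 15 min, then ~4 mm wells received 100 µL compound in DMSO, with DMSO as control. Plates stood 2 h at room temperature, then 24 h at 37 °C. Inhibition zone diameter was measured.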

Assay [2] concerns Staphylococcus epidermidis. The assay is described as follows: Antibacterial activity against Staphylococcus epidermidis ATCC 12228 assessed as growth inhibition at 25 ug/ml after 8 to 24 hrs by agar well diffusion method. In kind it is functional. In short, it runs like this: as §1
The test system of assay [3] is Staphylococcus epidermidis. The assay is described as follows: Antibacterial activity against Staphylococcus epidermidis ATCC 12228 assessed as growth inhibition at 100 ug/ml after 8 to 24 hrs by agar well diffusion method. In kind it is functional. The note with it: for zone of inhibition at 100 µg/mL: read-out: DIZ. In short, it runs like this: as §1
Assay [4] concerns Escherichia coli. The assay is described as follows: Antibacterial activity against Escherichia coli ATCC 8739 after 24 to 48 hrs. It counts as functional. In a few lines: (§2)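 Broth MIC in nutrient broth, pH 7.0. Inoculum came from a 16 h culture set to 0.5 McFarland, then diluted 10-fold to 1.2x10^7 CFU/mL. Compounds went from a 4 mg/mL DMSO stock to final 250 to 0.03 µg/mL. Controls were inoculum without compound and compound without inoculum. Incubation was 24-48 h at 37 °C. Then 5 µL was spotted onto agar for 24 h at 37 °C. MIC is the lowest concentration with no visible growth.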

The test system of assay [5] is Staphylococcus aureus. The assay is described as follows: Antibacterial activity against Staphylococcus aureus ATCC 6538P after 24 to 48 hrs. In kind it is functional. In a few lines:
as §2

For assay [6], the system named is Salmonella enterica subsp. enterica serovar Abony. Put plainly: Antibacterial activity against Salmonella abony NCTC 6017 after 24 to 48 hrs. In kind it is functional. In a few lines: as §2
For assay [7], the system named is Staphylococcus epidermidis. The assay is described as follows: Antibacterial activity against Staphylococcus epidermidis ATCC 12228 after 24 to 48 hrs. It counts as functional. In short, it runs like this:
as §2

Assay [8] concerns Escherichia coli. Put plainly: Antibacterial activity against Escherichia coli ATCC 8739 assessed as growth inhibition at 25 to 100 ug/ml at 12 hrs by agar well diffusion method. It counts as functional, organism-based.
In assay [9] the test system is Staphylococcus aureus. The assay is described as follows: Antibacterial activity against Staphylococcus aureus ATCC 6538P assessed as growth inhibition at 25 to 100 ug/ml at 12 hrs by agar well diffusion method. In kind it is functional, organism-based.
For assay [10], the system named is Salmonella enterica subsp. enterica serovar Abony. Put plainly: Antibacterial activity against Salmonella abony NCTC 6017 assessed as growth inhibition at 25 to 100 ug/ml at 12 hrs by agar well diffusion method. In kind it is functional, organism-based.
In assay [11] the test system is Staphylococcus epidermidis. The assay is described as follows: Antibacterial activity against Staphylococcus epidermidis ATCC 12228 assessed as growth inhibition at 25 to 100 ug/ml at 12 hrs by agar well diffusion method. In kind it is functional, organism-based.
The test system of assay [12] is Escherichia coli. Put plainly: Antibacterial activity against Escherichia coli ATCC 8739 assessed as growth inhibition at 25 ug/ml after 8 to 24 hrs by agar well diffusion method. The note with it: read-out: DIZ. It counts as functional. In short, it runs like this:
as §1

Assay [13] deals with Escherichia coli. Put plainly: Antibacterial activity against Escherichia coli ATCC 8739 assessed as growth inhibition at 100 ug/ml after 8 to 24 hrs by agar well diffusion method. It counts as functional. The note with it: read-out: DIZ. In short, it runs like this:
as §1

Assay [14] deals with Staphylococcus aureus. Put plainly: Antibacterial activity against Staphylococcus aureus ATCC 6538P assessed as growth inhibition at 25 ug/ml after 8 to 24 hrs by agar well diffusion method. The note with it: read-out: DIZ. It counts as functional. In short, it runs like this: as §1
The subject of assay [15] is Staphylococcus aureus. The assay is described as follows: Antibacterial activity against Staphylococcus aureus ATCC 6538P assessed as growth inhibition at 100 ug/ml after 8 to 24 hrs by agar well diffusion method. It counts as functional. The note with it: read-out: DIZ. In a few lines:
as §1

In assay [16] the test system is Salmonella enterica subsp. enterica serovar Abony. The assay is described as follows: Antibacterial activity against Salmonella abony NCTC 6017 assessed as growth inhibition at 25 ug/ml after 8 to 24 hrs by agar well diffusion method. The note with it: read-out: DIZ. It counts as functional. In a few lines:
as §1

Structures are written as SMILES. ≈ marks a conversion by molar mass, not a printed value. Calls of active or inactive are those of the source. The rule behind the calls is not given here. Where only a bound is given, the exact number is not on record here.

With `CCOC(=O)C1(C)C(C)NC(=O)N(C)C1c1ccccc1[N+](=O)[O-]` (configuration not stated), the zone of inhibition at 100 µg/mL in assay [1] was 24 mm; in the assay with Escherichia coli [13] it was 18 mm; in the assay with Staphylococcus aureus [15] it was 28 mm. The “diameter of the inhibition zone (DIZ)” value in [2] and in [3] was “inactive” throughout. Moreover, the minimum inhibitory concentration (MIC) was 32 µg/mL (≈ 95.4 µM) with Escherichia coli [4], 8 µg/mL (≈ 23.9 µM) against Staphylococcus aureus [5], 16 µg/mL (≈ 47.7 µM) in [6] and above 250 µg/mL in [7]. In addition, the result (in the assay on Escherichia coli [8]; with Staphylococcus aureus [9]; in assay [10]; in assay [11]) was inactive. Moreover, the zone of inhibition at 25 µg/mL in the assay with Escherichia coli [12] is 13 mm; with Staphylococcus aureus [14] it was 14 mm; in assay [16], 15 mm.

As for `CCOC(=O)C1(C)C(C)NC(=S)N(C)C1c1ccc(OC)cc1` (configuration not stated), the zone of inhibition at 100 µg/mL in assay [1] was determined as 15 mm; in the assay on Escherichia coli [13], 22 mm; with Staphylococcus aureus [15], 16 mm. Also, the “diameter of the inhibition zone (DIZ)” value in assay [2] and in assay [3] was “inactive” in each case. Also, the MIC was 16 µg/mL (≈ 47.6 µM) in the assay with Escherichia coli [4], 32 µg/mL (≈ 95.1 µM) with Staphylococcus aureus [5], 32 µg/mL (≈ 95.1 µM) in [6] and above 250 µg/mL in assay [7]. Also, the outcome (with Escherichia coli [8]; with Staphylococcus aureus [9]; in [10]; in [11]) was inactive. The zone of inhibition at 25 µg/mL in the assay on Escherichia coli [12] came out at 15 mm; with Staphylococcus aureus [14], 12 mm; in [16] it was 16 mm.

`CCOC(=O)C1(C)C(C)NC(=O)N(C)C1c1ccc(Cl)cc1` (configuration not stated): the zone of inhibition at 100 µg/mL in assay [1] was 10 mm; in assay [3], 13 mm; with Escherichia coli [13], 14 mm; with Staphylococcus aureus [15], 16 mm. The “diameter of the inhibition zone (DIZ)” value in [2] is “inactive”. In addition, the minimum inhibitory concentration (MIC) against Escherichia coli [4] was found to be 32 µg/mL (≈ 98.5 µM); with Staphylococcus aureus [5], 68 µg/mL (≈ 209 µM); in assay [6], 125 µg/mL (≈ 385 µM); in [7] it was 68 µg/mL (≈ 209 µM). Besides, the outcome (with Escherichia coli [8]; in the assay with Staphylococcus aureus [9]; in assay [10]; in [11]) was inactive. Besides, the results for the zone of inhibition at 25 µg/mL (in the assay on Escherichia coli [12]; in the assay on Staphylococcus aureus [14]; in assay [16]) were 10 mm, 12 mm and 9 mm, respectively.

Turning to `CCOC(=O)C1(C)C(C)NC(=S)N(C)C1c1ccc(O)cc1` (configuration not stated), the zone of inhibition at 100 µg/mL in assay [1] was found to be 20 mm; in the assay with Escherichia coli [13], 20 mm; with Staphylococcus aureus [15] it was 15 mm. In addition, the “diameter of the inhibition zone (DIZ)” value in assay [2] and in assay [3] was “inactive” each time. The MIC was 32 µg/mL (≈ 99.2 µM) in the assay with Escherichia coli [4], 32 µg/mL (≈ 99.2 µM) in the assay on Staphylococcus aureus [5], 32 µg/mL (≈ 99.2 µM) in [6] and above 250 µg/mL in assay [7]. The result (in the assay on Escherichia coli [8]; in the assay on Staphylococcus aureus [9]; in assay [10]; in assay [11]) was inactive. In addition, the zone of inhibition at 25 µg/mL in the assay with Escherichia coli [12] was 17 mm; in the assay on Staphylococcus aureus [14], 13 mm; in [16], 16 mm.

As for `CCOC(=O)C1(C)C(C)NC(=O)N(C)C1c1ccc(OC)cc1` (configuration not stated), the zone of inhibition at 100 µg/mL in [1] stood at 13 mm; in the assay on Escherichia coli [13], 14 mm; with Staphylococcus aureus [15], 12 mm. In addition, the “diameter of the inhibition zone (DIZ)” value in [2] and in assay [3] was “inactive” each time. The minimum inhibitory concentration (MIC) in the assay on Escherichia coli [4] is 68 µg/mL (≈ 212 µM); with Staphylococcus aureus [5], 68 µg/mL (≈ 212 µM); in assay [6], 68 µg/mL (≈ 212 µM); in assay [7], above 250 µg/mL. Also, the result (with Escherichia coli [8]; in the assay on Staphylococcus aureus [9]; in assay [10]; in [11]) was inactive. The figures for the zone of inhibition at 25 µg/mL (in the assay with Escherichia coli [12]; in the assay on Staphylococcus aureus [14]; in assay [16]) were 13 mm, 10 mm and 10 mm, respectively.

As for `CCOC(=O)C1(C)C(C)NC(=S)N(C)C1c1ccccc1` (configuration not stated), the zone of inhibition at 100 µg/mL in [1] worked out at 18 mm; in the assay on Escherichia coli [13], 21 mm; in the assay with Staphylococcus aureus [15], 13 mm. Further, the “diameter of the inhibition zone (DIZ)” value in [2] and in [3] was “inactive” throughout. In addition, the MIC is 16 µg/mL (≈ 52.2 µM) against Escherichia coli [4], 68 µg/mL (≈ 222 µM) with Staphylococcus aureus [5], 32 µg/mL (≈ 104 µM) in [6] and above 250 µg/mL in assay [7]. Besides, the outcome (in the assay with Escherichia coli [8]; in the assay on Staphylococcus aureus [9]; in [10]; in assay [11]) was inactive. Also, the values for the zone of inhibition at 25 µg/mL (in the assay on Escherichia coli [12]; in the assay with Staphylococcus aureus [14]; in assay [16]) were 14 mm, 10 mm and 16 mm, respectively.

For the compound `CCOC(=O)C1(C)C(C)NC(=O)N(C)C1c1ccccc1` (configuration not stated), the zone of inhibition at 100 µg/mL in assay [1] was 10 mm; in assay [3], 14 mm; in the assay on Escherichia coli [13], 13 mm; with Staphylococcus aureus [15], 10 mm. In [2], the “diameter of the inhibition zone (DIZ)” value is “inactive”. Further, the MIC was found to be 68 µg/mL (≈ 234 µM) against Escherichia coli [4], 125 µg/mL (≈ 430 µM) against Staphylococcus aureus [5], 125 µg/mL (≈ 430 µM) in assay [6] and 68 µg/mL (≈ 234 µM) in [7]. Further, the outcome (in the assay with Escherichia coli [8]; with Staphylococcus aureus [9]; in assay [10]; in assay [11]) was inactive. The figures for the zone of inhibition at 25 µg/mL (in the assay on Escherichia coli [12]; in the assay on Staphylococcus aureus [14]; in assay [16]) were 12 mm, 10 mm and 9 mm, respectively.
